Data set [1] has as its target T1, Toll-like receptor 8 (Homo sapiens) (UniProt Q9NR97).
T1 sequence (whole entry): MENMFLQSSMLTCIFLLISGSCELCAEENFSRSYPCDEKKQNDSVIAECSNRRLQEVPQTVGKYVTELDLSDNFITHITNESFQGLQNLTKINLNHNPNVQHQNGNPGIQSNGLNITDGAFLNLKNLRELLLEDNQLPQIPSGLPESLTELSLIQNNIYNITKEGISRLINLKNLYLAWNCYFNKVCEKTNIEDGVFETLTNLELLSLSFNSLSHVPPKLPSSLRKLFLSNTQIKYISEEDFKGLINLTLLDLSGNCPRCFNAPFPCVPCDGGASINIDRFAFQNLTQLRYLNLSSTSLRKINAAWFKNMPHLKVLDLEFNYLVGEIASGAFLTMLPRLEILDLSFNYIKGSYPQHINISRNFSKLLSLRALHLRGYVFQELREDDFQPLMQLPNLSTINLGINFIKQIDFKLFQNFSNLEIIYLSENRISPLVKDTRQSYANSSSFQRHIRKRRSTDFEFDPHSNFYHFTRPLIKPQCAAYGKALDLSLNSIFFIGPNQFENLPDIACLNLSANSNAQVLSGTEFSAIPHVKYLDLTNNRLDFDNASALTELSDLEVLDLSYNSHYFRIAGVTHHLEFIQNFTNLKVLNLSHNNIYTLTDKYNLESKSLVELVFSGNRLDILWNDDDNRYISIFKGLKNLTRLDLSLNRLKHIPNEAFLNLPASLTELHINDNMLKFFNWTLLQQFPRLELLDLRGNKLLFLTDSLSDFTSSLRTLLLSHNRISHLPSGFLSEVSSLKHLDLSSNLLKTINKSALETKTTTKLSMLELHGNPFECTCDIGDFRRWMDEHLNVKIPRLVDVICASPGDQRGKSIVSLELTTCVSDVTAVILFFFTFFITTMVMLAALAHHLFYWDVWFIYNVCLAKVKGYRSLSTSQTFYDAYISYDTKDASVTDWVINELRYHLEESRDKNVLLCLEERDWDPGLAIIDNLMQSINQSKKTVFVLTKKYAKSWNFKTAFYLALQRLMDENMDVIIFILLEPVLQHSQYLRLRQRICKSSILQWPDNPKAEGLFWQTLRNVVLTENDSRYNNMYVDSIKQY
In words: Activation of human TLR8 expressed in HEK293XL assessed as fold induction of NF-kappaB activity at 50 ug/ml after 18 hrs by reporter gene assay relative to control. The method in brief:
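HEK293 cells stably expressing human TLR7 or TLR8, transiently transfected with SEAP reporter plasmid; medium replaced, SIMRA compounds added, 18 h incubation. Supernatant SEAP measured by QuantiBlue; expressed as fold increase in NF-κB activity over PBS control. Tabulated data at 50 μg/mL, representative of three independent experiments.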
On the technique in general: Reporter assays use an easily measured gene product as a stand-in for the process of interest.

In data set [2] the target is T2, Toll-like receptor 9 (Mus musculus) (UniProt Q9EQU3).
T2 sequence (whole entry): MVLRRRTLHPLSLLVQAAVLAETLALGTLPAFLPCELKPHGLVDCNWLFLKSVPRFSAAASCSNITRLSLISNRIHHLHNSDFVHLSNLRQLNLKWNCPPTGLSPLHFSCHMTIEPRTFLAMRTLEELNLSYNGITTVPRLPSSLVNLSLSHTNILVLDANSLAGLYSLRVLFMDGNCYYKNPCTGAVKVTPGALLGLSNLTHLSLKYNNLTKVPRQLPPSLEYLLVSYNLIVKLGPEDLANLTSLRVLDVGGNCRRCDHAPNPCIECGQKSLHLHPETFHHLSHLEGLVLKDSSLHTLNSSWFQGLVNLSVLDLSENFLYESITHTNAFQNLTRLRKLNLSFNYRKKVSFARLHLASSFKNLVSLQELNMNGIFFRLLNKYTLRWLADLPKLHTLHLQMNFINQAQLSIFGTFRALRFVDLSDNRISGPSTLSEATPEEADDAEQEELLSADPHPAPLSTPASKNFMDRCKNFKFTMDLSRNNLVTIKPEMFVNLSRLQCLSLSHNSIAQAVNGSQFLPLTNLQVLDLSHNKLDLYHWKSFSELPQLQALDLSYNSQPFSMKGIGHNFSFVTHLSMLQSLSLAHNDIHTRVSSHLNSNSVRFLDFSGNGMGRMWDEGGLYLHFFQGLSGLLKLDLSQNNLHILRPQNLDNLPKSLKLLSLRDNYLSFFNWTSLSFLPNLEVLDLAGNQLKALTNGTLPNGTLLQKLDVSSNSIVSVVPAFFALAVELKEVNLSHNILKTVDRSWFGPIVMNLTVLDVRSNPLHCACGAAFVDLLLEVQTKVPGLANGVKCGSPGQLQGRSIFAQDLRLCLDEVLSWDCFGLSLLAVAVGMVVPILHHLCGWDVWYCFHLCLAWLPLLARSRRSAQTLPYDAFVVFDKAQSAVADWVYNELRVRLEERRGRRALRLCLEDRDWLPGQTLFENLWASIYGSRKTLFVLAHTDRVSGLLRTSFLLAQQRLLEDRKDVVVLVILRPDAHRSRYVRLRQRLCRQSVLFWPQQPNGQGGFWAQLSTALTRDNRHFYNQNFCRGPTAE
The data set is described as follows: Activation of mouse TLR9 expressed in HEK293 assessed as induction of NF-kappaB activity reporter gene assay. It is filed as cell-based.

In data set [3] the target is Toll-like receptor 3 (Homo sapiens) (UniProt O15455). In words: Activation of human TLR3 expressed in HEK293 assessed as induction of NF-kappaB activity reporter gene assay. It is filed as cell-based.
Data set [4] relates to Splenocyte. The data set is described as follows: Immunomodulatory activity in C57BL/6 mouse splenocytes bearing TLR7 receptor assessed as IL6 release at 100 ug/ml after 24 hrs by ELISA. The class given is functional, cell-based. The method in brief: (§1)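 C57BL/6 splenocytes in RPMI 1640 with 10% FBS, penicillin/streptomycin, 2 mM L-glutamine, plated at 5 × 10^6 cells/mL; compounds in PBS added, 37 °C for 24 h. Supernatant IL-12 and IL-6 by ELISA; representative of three independent experiments.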
A general note: In an ELISA, binding on a coated surface is turned into a signal by an enzyme label.

Data set [5] concerns Splenocyte. The data set is described as follows: Immunomodulatory activity in C57BL/6 mouse splenocytes bearing TLR7 receptor assessed as IL12 release at 100 ug/ml after 24 hrs by ELISA. The class given is functional, cell-based. The method in brief:
as §1

Data set [6] deals with PBMC. In words: Immunomodulatory activity in human PBMC assessed as induction of IL12 at 100 ug/ml after 24 hrs. The class given is functional, cell-based. Summed up: (§2)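 Human PBMCs plated at 5 × 10^6 cells/mL; compounds dissolved in PBS added at various concentrations, 37 °C for 24 h. Supernatant cytokines/chemokines quantified with human Luminex multiplex kit.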
Data set [7] concerns PBMC. In words: Immunomodulatory activity in human PBMC assessed as induction of TNFalpha at 100 ug/ml after 24 hrs. It is filed as functional, cell-based. The method in brief:
as §2

Data set [8] relates to PBMC. The data set is described as follows: Immunomodulatory activity in human PBMC assessed as induction of IFN-alpha at 100 ug/ml after 24 hrs.
Data set [9] in a line: Metabolic stability in human serum assessed as full length product remaining after 10 mins by HPLC. It is filed as ADME, cell-free. Conditions: read-out: Stability. Summed up:
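About 0.5 A260 units compound in 1% human serum in PBS, 37 °C; aliquot taken at 10 min, analysed by anion-exchange HPLC for percent intact full-length product.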

Calls of active or inactive are those of the source. No cut-off for these calls is given here.

Chain of Toll-like receptor 3 (Homo sapiens) (O15455 whole entry): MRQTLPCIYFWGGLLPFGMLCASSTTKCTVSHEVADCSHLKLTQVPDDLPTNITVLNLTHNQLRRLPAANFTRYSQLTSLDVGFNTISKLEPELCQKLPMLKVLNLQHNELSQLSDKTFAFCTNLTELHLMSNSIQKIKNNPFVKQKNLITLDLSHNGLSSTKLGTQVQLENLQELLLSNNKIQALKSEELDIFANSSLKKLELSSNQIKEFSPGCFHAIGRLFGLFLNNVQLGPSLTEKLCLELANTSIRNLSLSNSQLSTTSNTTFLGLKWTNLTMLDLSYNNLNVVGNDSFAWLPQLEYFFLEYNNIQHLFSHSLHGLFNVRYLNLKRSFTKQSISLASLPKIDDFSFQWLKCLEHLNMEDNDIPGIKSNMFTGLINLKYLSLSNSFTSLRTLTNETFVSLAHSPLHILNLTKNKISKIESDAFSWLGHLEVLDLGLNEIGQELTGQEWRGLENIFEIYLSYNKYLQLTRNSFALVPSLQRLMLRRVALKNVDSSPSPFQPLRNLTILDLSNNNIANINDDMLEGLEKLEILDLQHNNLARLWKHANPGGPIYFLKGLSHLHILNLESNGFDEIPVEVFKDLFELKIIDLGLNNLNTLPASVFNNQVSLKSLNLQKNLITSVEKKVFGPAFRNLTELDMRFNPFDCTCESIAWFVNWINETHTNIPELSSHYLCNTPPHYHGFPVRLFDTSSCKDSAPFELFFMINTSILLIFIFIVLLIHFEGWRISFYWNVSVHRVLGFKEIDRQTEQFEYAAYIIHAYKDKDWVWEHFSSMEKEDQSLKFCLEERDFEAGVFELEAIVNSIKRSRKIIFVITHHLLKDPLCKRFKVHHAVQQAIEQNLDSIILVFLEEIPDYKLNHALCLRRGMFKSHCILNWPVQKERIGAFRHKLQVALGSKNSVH

Consider `Nc1ccn([C@@H]2O[C@H](COP(O)(=S)O[C@H]3[C@@H](O)[C@H](n4ccc(=O)[nH]c4=O)O[C@@H]3COP(O)(=S)O[C@H]3[C@@H](O)[C@H](n4ccc(=O)[nH]c4=O)O[C@@H]3COP(O)(=S)O[C@H]3[C@@H](O)[C@H](n4ccc(N)nc4=O)O[C@@H]3COP(O)(=S)O[C@H]3[C@@H](O)[C@H](n4ccc5c(=O)[nH]c(N)nc54)O[C@@H]3COP(O)(=S)O[C@H]3[C@@H](O)[C@H](n4ccc(=O)[nH]c4=O)O[C@@H]3COP(O)(=S)O[C@H]3[C@@H](O)[C@H](n4ccc(N)nc4=O)O[C@@H]3COP(O)(=S)O[C@H]3[C@@H](O)[C@H](n4ccc5c(=O)[nH]c(N)nc54)O[C@@H]3COP(O)(=S)O[C@H]3[C@@H](O)[C@H](n4ccc(=O)[nH]c4=O)O[C@@H]3CO)[C@@H](OP(O)(=S)OC[C@H]3O[C@@H](n4ccc(=O)[nH]c4=O)[C@H](O)[C@@H]3OP(O)(=S)OC[C@H]3O[C@@H](n4ccc5c(=O)[nH]c(N)nc54)[C@H](O)[C@@H]3OP(O)(=S)OCC(O)COP(O)(=S)O[C@H]3[C@@H](O)[C@H](n4ccc5c(=O)[nH]c(N)nc54)O[C@@H]3COP(O)(=S)O[C@H]3[C@@H](O)[C@H](n4ccc(=O)[nH]c4=O)O[C@@H]3COP(O)(=S)O[C@H]3[C@@H](O)[C@H](n4ccc(N)nc4=O)O[C@@H]3COP(O)(=S)O[C@H]3[C@@H](O)[C@H](n4ccc(=O)[nH]c4=O)O[C@@H]3COP(O)(=S)O[C@H]3[C@@H](O)[C@H](n4ccc(=O)[nH]c4=O)O[C@@H]3COP(O)(=S)O[C@H]3[C@@H](O)[C@H](n4ccc(N)nc4=O)O[C@@H]3COP(O)(=S)O[C@H]3[C@@H](O)[C@H](n4ccc5c(=O)[nH]c(N)nc54)O[C@@H]3COP(O)(=S)O[C@H]3[C@@H](O)[C@H](n4ccc(=O)[nH]c4=O)O[C@@H]3COP(O)(=S)O[C@H]3[C@@H](O)[C@H](n4ccc(N)nc4=O)O[C@@H]3COP(O)(=S)O[C@H]3[C@@H](O)[C@H](n4ccc5c(=O)[nH]c(N)nc54)O[C@@H]3COP(O)(=S)O[C@H]3[C@@H](O)[C@H](n4ccc(=O)[nH]c4=O)O[C@@H]3CO)[C@H]2O)c(=O)n1` (stereo not given in full), for which the fold change (FC) in [1] worked out at 4.7. Further, the result in data set [2] and in data set [3] was inactive. Further, the result in the data set with Splenocyte [4] and in the data set with Splenocyte [5] was Active. Also, the figures for the Activity in the data set on PBMC [6] and with PBMC [7] were 1110 pg/mL and 385 pg/mL, respectively. The IFN-alpha in the data set with PBMC [8] is 385 pg/mL.
Turning to `Nc1ncnc2c1ncn2[C@@H]1O[C@H](CO)[C@@H](OP(=O)(S)OC[C@H]2O[C@@H](n3cnc4c(N)ncnc43)[C@H](O)[C@@H]2OP(=O)(S)OC[C@H]2O[C@@H](n3cnc4c(N)ncnc43)[C@H](O)[C@@H]2OP(=O)(S)OC[C@H]2O[C@@H](n3cnc4c(N)ncnc43)[C@H](O)[C@@H]2OP(=O)(S)OC[C@H]2O[C@@H](n3cnc4c(N)ncnc43)[C@H](O)[C@@H]2OP(=O)(S)OC[C@H]2O[C@@H](n3cnc4c(N)ncnc43)[C@H](O)[C@@H]2OP(=O)(S)OC[C@H]2O[C@@H](n3cnc4c(N)ncnc43)[C@H](O)[C@@H]2OP(=O)(S)OC[C@H]2O[C@@H](n3cnc4c(N)ncnc43)[C@H](O)[C@@H]2OP(=O)(S)OC[C@H]2O[C@@H](n3cnc4c(N)ncnc43)[C@H](O)[C@@H]2OP(=O)(S)OC[C@H]2O[C@@H](n3cnc4c(N)ncnc43)[C@H](O)[C@@H]2OP(=O)(S)OC[C@H]2O[C@@H](n3cnc4c(N)ncnc43)[C@H](O)[C@@H]2OP(=O)(S)OCC(O)COP(=O)(S)O[C@H]2[C@@H](O)[C@H](n3cnc4c(N)ncnc43)O[C@@H]2COP(=O)(S)O[C@H]2[C@@H](O)[C@H](n3cnc4c(N)ncnc43)O[C@@H]2COP(=O)(S)O[C@H]2[C@@H](O)[C@H](n3cnc4c(N)ncnc43)O[C@@H]2COP(=O)(S)O[C@H]2[C@@H](O)[C@H](n3cnc4c(N)ncnc43)O[C@@H]2COP(=O)(S)O[C@H]2[C@@H](O)[C@H](n3cnc4c(N)ncnc43)O[C@@H]2COP(=O)(S)O[C@H]2[C@@H](O)[C@H](n3cnc4c(N)ncnc43)O[C@@H]2COP(=O)(S)O[C@H]2[C@@H](O)[C@H](n3cnc4c(N)ncnc43)O[C@@H]2COP(=O)(S)O[C@H]2[C@@H](O)[C@H](n3cnc4c(N)ncnc43)O[C@@H]2COP(=O)(S)O[C@H]2[C@@H](O)[C@H](n3cnc4c(N)ncnc43)O[C@@H]2COP(=O)(S)O[C@H]2[C@@H](O)[C@H](n3cnc4c(N)ncnc43)O[C@@H]2COP(=O)(S)O[C@H]2[C@@H](O)[C@H](n3cnc4c(N)ncnc43)O[C@@H]2CO)[C@H]1O` (stereo not given in full), the remaining at 10 min in data set [9] came out at 92%. Further, the fold change (FC) in data set [1] turned out to be 0.7. Also, the result in [2] and in data set [3] was inactive. The Activity stood at 183 pg/mL in the data set on PBMC [6] and 1.6 pg/mL in the data set on PBMC [7]. Moreover, the IFN-alpha in the data set with PBMC [8] was found to be 0 pg/mL.

These data come from ChEMBL document CHEMBL1154352, “Toll-like receptor 7 selective synthetic oligoribonucleotide agonists: synthesis and structure-activity relationship studies” (J Med Chem, 2009).
